Data: ChEMBL document CHEMBL5252569, “Synthesis and biological evaluation of new β-D-N4-hydroxycytidine analogs against SARS-CoV-2, influenza viruses and DENV-2” (Bioorg Med Chem Lett, 2023)
pEC50: −log10 of the molar value.

How the values were obtained:
Influenza B virus [1] = assay: (§1) Antiviral activity against Influenza B virus B/Lee/40 infected in MDCK cells assessed as reduction in virus-induced cytopathic effect pre-infected with cells for 1 hrs followed by compound addition and measured after 3 days by fluorescein diacetate-based cell viability assay; assay type: functional, organism-based; conditions: B/Lee/40, MDCK
Influenza A virus [2] = assay: (§2) Antiviral activity against Influenza A virus A/Puerto Rico/8/34 (H1N1) infected in MDCK cells assessed as reduction in virus-induced cytopathic effect pre-infected with cells for 1 hrs followed by compound addition and measured after 3 days by fluorescein diacetate-based cell viability assay; assay type: functional, organism-based
Influenza A virus [3] = assay: (§3) Antiviral activity against Influenza A virus A/Hong Kong/8/68 (H3N2) infected in MDCK cells assessed as reduction in virus-induced cytopathic effect pre-infected with cells for 1 hrs followed by compound addition and measured after 3 days by fluorescein diacetate-based cell viability assay; assay type: functional, organism-based
[4] = (§4) Cytotoxicity against African green monkey Vero cells assessed as reduction in cell viability incubated for 24 hrs by MTT assay; assay type: toxicity, cell-based; conditions: chlorocebus sabaeus, Vero cells
Summary of the method: (§5)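 Viability of non-infected or infected cells (Vero CCL-81 or MDCK CCL-34) measured by MTT; CC50 calculated by nonlinear regression.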

SARS-CoV-2 [5] = assay: (§6) Antiviral activity against SARS-CoV-2 (hCoV-19/Korea/KCDC-06/2020) infected in African green monkey Vero cells preincubated with cells for 24 hrs followed by viral infection and measured after 24 hrs by DAPI-staining based fluorescence assay; assay type: functional, organism-based; conditions: Severe acute respiratory syndrome coronavirus 2, hCoV-19/Korea/KCDC-06/2020, Vero
MDCK = assay: (§7) Cytotoxicity against MDCK cells assessed as reduction in cell viability measured for 48 hrs by MTT assay; assay type: toxicity, cell-based, Canis lupus familiaris; conditions: dog, mdck, 48 h; summary of the method: as §5
dengue virus type 2 [6] = assay: Antiviral activity against Dengue virus 2 infected in hamster BHK-21 cells incubated for 48 hrs by renilla luciferase based assay; assay type: functional, organism-based; conditions: BHK-21, 48 h
Summary of the method: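 DENV-2 replicon-bearing BHK-21 cells (DENV2-BHK); replication read out with a Renilla luciferase assay system; EC50 calculated by nonlinear regression.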

[7] = (§8) Cytotoxicity against hamster BHK-21 cells incubated for 4 days by MTS assay; assay type: toxicity, cell-based, Mesocricetus auratus; conditions: BHK-21 cells, time 4 day
Vero = assay: as §4; assay type: toxicity, cell-based; conditions: chlorocebus sabaeus, vero, 24 h; summary of the method: as §5
Influenza A virus [8] = assay: as §3, with “Potency index, ratio of ribavirin EC50 to test compound EC50 for antiviral” for “Antiviral”; assay type: functional; conditions: time 3 day
Influenza B virus [9] = assay: as §1, with “Potency index, ratio of ribavirin EC50 to test compound EC50 for antiviral” for “Antiviral”; assay type: functional; conditions: time 3 day
SARS-CoV-2 [10] = assay: as §6, with “Potency index, ratio of beta-D-N4-hydroxycytidine EC50 to test compound EC50 for antiviral activity against antiviral” for “Antiviral”; assay type: functional, Severe acute respiratory syndrome coronavirus 2; conditions: time 48 hrs
SARS-CoV-2 [11] = assay: as §6, with “Potency index, ratio of MK-4482 EC50 to test compound EC50 for antiviral activity against antiviral” for “Antiviral”; assay type: functional, Severe acute respiratory syndrome coronavirus 2; conditions: time 48 hrs
Influenza A virus [12] = assay: as §2, with “Potency index, ratio of ribavirin EC50 to test compound EC50 for antiviral” for “Antiviral”; assay type: functional; conditions: time 3 day
SARS-CoV-2 [13] = assay: as §6, with “Potency index, ratio of remdesivir EC50 to test compound EC50 for antiviral” for “Antiviral”; assay type: functional, Severe acute respiratory syndrome coronavirus 2; conditions: time 48 hrs
Influenza B virus [14] = assay: as §1, with “Potency index, ratio of T-705 EC50 to test compound EC50 for antiviral” for “Antiviral”; assay type: functional; conditions: time 3 day
dengue virus type 2 [15] = assay: Potency index, ratio of […] for antiviral activity against Dengue virus 2 infected in hamster BHK-21 cells incubated for 48 hrs by renilla luciferase based assay; assay type: functional
dengue virus type 2 [16] = assay: Potency index, ratio of MK-4482 EC50 to test compound EC50 for antiviral activity against Dengue virus 2 infected in hamster BHK-21 cells incubated for 48 hrs by renilla luciferase based assay; assay type: functional
Influenza B virus [17] = assay: as §1, with “Potency index, ratio of MK-4482 EC50 to test compound EC50 for antiviral” for “Antiviral”; assay type: functional; conditions: time 3 day
BHK-21 = assay: as §8; assay type: toxicity, cell-based, Mesocricetus auratus; conditions: bhk-21, 96 h, time 4 day
[18] = as §7; assay type: toxicity, cell-based, Canis lupus familiaris; conditions: dog, MDCK cells; summary of the method: as §5

NC(=O)c1nc(F)cnc1O
pEC50 (Influenza B virus [1]): 5.12 | pEC50 (Influenza A virus [2]): 5.49 | pEC50 (Influenza A virus [3]): 5.07

CCC(CC)COC(=O)[C@H](C)N[P@](=O)(OC[C@H]1O[C@@](C#N)(c2ccc3c(N)ncnn23)[C@H](O)[C@@H]1O)Oc1ccccc1
CC50 at 24 h [4]: > 100 µM

CCOC(=O)[C@H](C)Nc1ccn([C@@H]2O[C@H](CO)[C@@H](O)[C@H]2O)c(=O)n1
pEC50 (Influenza B virus [1]): < 4.00 | pEC50 (SARS-CoV-2 [5]): < 4.00 | CC50 (MDCK): > 100 µM | pEC50 (dengue virus type 2 [6]): 4.00 | pEC50 (Influenza A virus [2]): < 4.00 | CC50 at 96 h [7]: 100 µM | pEC50 (Influenza A virus [3]): < 4.00 | CC50 (Vero): > 100 µM

CCOC(=O)[C@H](Cc1ccccc1)Nc1ccn([C@@H]2O[C@H](CO)[C@@H](O)[C@H]2O)c(=O)n1
pEC50 (Influenza B virus [1]): < 4.00 | pEC50 (SARS-CoV-2 [5]): < 4.00 | CC50 (MDCK): > 100 µM | pEC50 (dengue virus type 2 [6]): 4.00 | pEC50 (Influenza A virus [2]): < 4.00 | CC50 at 96 h [7]: 100 µM | pEC50 (Influenza A virus [3]): < 4.00 | CC50 (Vero): > 100 µM

NNc1ccn([C@@H]2O[C@H](CO)[C@@H](O)[C@H]2O)c(=O)n1
pEC50 (Influenza B virus [1]): < 4.00 | pEC50 (SARS-CoV-2 [5]): < 4.00 | CC50 (MDCK): > 100 µM | pEC50 (dengue virus type 2 [6]): 4.00 | pEC50 (Influenza A virus [2]): < 4.00 | CC50 at 96 h [7]: 100 µM | pEC50 (Influenza A virus [3]): < 4.00 | CC50 (Vero): > 100 µM

CCOC(=O)CNc1ccn([C@@H]2O[C@H](CO)[C@@H](O)[C@H]2O)c(=O)n1
pEC50 (Influenza B virus [1]): < 4.00 | pEC50 (SARS-CoV-2 [5]): < 4.00 | CC50 (MDCK): > 100 µM | pEC50 (dengue virus type 2 [6]): 4.00 | pEC50 (Influenza A virus [2]): < 4.00 | CC50 at 96 h [7]: 100 µM | pEC50 (Influenza A virus [3]): < 4.00 | CC50 (Vero): > 100 µM

CCOC(=O)[C@H](CC(C)C)Nc1ccn([C@@H]2O[C@H](CO)[C@@H](O)[C@H]2O)c(=O)n1
pEC50 (Influenza B virus [1]): < 4.00 | pEC50 (SARS-CoV-2 [5]): < 4.00 | CC50 (MDCK): > 100 µM | pEC50 (dengue virus type 2 [6]): 4.00 | pEC50 (Influenza A virus [2]): < 4.00 | CC50 at 96 h [7]: 100 µM | pEC50 (Influenza A virus [3]): < 4.00 | CC50 (Vero): > 100 µM

CC(C)C(=O)ONc1ccn([C@@H]2O[C@H](CO)[C@@H](O)[C@H]2O)c(=O)n1
Ratio EC50 (Influenza A virus [8]): 5 | Ratio EC50 (Influenza B virus [9]): 10 | Ratio EC50 (SARS-CoV-2 [10]): >4.7 | Ratio EC50 (SARS-CoV-2 [11]): 3.4 | Ratio EC50 (Influenza A virus [12]): 6 | pEC50 (Influenza B virus [1]): 5.47 | Ratio EC50 (SARS-CoV-2 [13]): 3 | pEC50 (SARS-CoV-2 [5]): 5.46 | Ratio EC50 (Influenza B virus [14]): 2 | Ratio EC50 (dengue virus type 2 [15]): 3 | Ratio EC50 (dengue virus type 2 [16]): 5.9 | pEC50 (dengue virus type 2 [6]): 5.40 | Ratio EC50 (Influenza B virus [17]): 7 | pEC50 (Influenza A virus [2]): 5.24 | CC50 (BHK-21): 10.8 µM | pEC50 (Influenza A virus [3]): 5.14

CC(C)(C)OC(=O)NNc1ccn([C@@H]2O[C@H](CO)[C@@H](O)[C@H]2O)c(=O)n1
pEC50 (Influenza B virus [1]): < 4.00 | pEC50 (SARS-CoV-2 [5]): < 4.00 | CC50 (MDCK): > 100 µM | pEC50 (dengue virus type 2 [6]): 4.00 | pEC50 (Influenza A virus [2]): < 4.00 | CC50 at 96 h [7]: 100 µM | pEC50 (Influenza A virus [3]): < 4.00 | CC50 (Vero): > 100 µM

O=c1nc(NCCO)ccn1[C@@H]1O[C@H](CO)[C@@H](O)[C@H]1O
pEC50 (Influenza B virus [1]): < 4.00 | pEC50 (SARS-CoV-2 [5]): < 4.00 | CC50 at 48 h [18]: > 100 µM | pEC50 (dengue virus type 2 [6]): 4.00 | pEC50 (Influenza A virus [2]): < 4.00 | CC50 at 96 h [7]: 100 µM | pEC50 (Influenza A virus [3]): < 4.00 | CC50 at 24 h [4]: > 100 µM

NC12CC3CC(CC(C3)C1)C2 [AMANTADINE]
pEC50 (Influenza B virus [1]): < 4.00 | pEC50 (Influenza A virus [2]): < 4.00 | pEC50 (Influenza A virus [3]): 5.19

CC(C)C(=O)OC[C@H]1O[C@@H](n2ccc(NO)nc2=O)[C@H](O)[C@@H]1O [MOLNUPIRAVIR]
pEC50 (Influenza B virus [1]): 4.62 | pEC50 (SARS-CoV-2 [5]): 4.93 | pEC50 (dengue virus type 2 [6]): 4.63 | pEC50 (Influenza A virus [2]): 5.18 | CC50 (BHK-21): 42.2 µM | pEC50 (Influenza A virus [3]): 5.22

O=c1nc(NO)ccn1[C@@H]1O[C@H](CO)[C@@H](O)[C@H]1O [N-HYDROXYCYTIDINE]
pEC50 (Influenza B virus [1]): > 5.92 | pEC50 (SARS-CoV-2 [5]): < 4.78 | CC50 (MDCK): > 100 µM | pEC50 (dengue virus type 2 [6]): 5.55 | pEC50 (Influenza A virus [2]): 5.77 | CC50 (BHK-21): 5.75 µM | pEC50 (Influenza A virus [3]): 5.64 | CC50 (Vero): 16.5 µM

NC(=O)c1ncn([C@@H]2O[C@H](CO)[C@@H](O)[C@H]2O)n1 [RIBAVIRIN]
pEC50 (Influenza B virus [1]): 4.48 | CC50 at 48 h [18]: > 100 µM | pEC50 (dengue virus type 2 [6]): 5.94 | CC50 (BHK-21): 5.46 µM
